Results on 4 compounds are retold here after ChEMBL document CHEMBL3352425, “Development of αGlcN(1↔1)αMan-based lipid A mimetics as a novel class of potent Toll-like receptor 4 agonists” (J Med Chem, 2014).

The source made the active and inactive calls. The calls are words filed in the database; no cut-off is given here.

The species named for series [1] is Homo sapiens. Description: Induction of IL6 release in human DC at 1 ng/ml by Luminex.
Series [2] is described as follows: Induction of TNFalpha level in C57BL/6J mouse BMDM at 1 nM after 16 hrs by ELISA. Type of series: functional. In a few lines:
(§1)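 C57BL/6J bone marrow cells were differentiated 6 days with 40 ng/mL M-CSF in RPMI with 20% FBS, then seeded at 1 × 10⁶ cells/mL in RPMI with 10% FBS. After 24 h, cells were stimulated for 16 h, with nM concentrations based on compound MW. Supernatant cytokines were measured by ELISA.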

Series [3] can be described thus: Cytotoxicity against human DC by propidium iodide staining. In a few lines: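 Immature monocyte-derived DCs were stimulated with compound across a wide concentration range, and cytotoxicity was assessed by propidium iodide staining.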
For series [4], the species on record is Homo sapiens. Description: Induction of IL12 release in human DC at 1 ng/ml by Luminex.
For series [5], the system named is THP-1. Description: Induction of MCP1 expression in human THP1 cells after 18 hrs by ELISA. Type of series: functional, cell-based. In a few lines: (§2)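 THP-1 cells in RPMI-1640 with 2 mM L-glutamine, antibiotics, 10% FCS; 10⁵ cells/well differentiated with 200 nM TPA for 24 h. Non-adherent cells washed off, 1 h recovery, then stimulated 18 h at indicated concentrations; E. coli Re-LPS or O111:B4 LPS as reference. DMSO stocks diluted in medium, final DMSO ≤0.01%. Supernatants assayed by ELISA.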

Series [6] addresses Toll-like receptor 4 (Homo sapiens) (UniProt O00206). Briefly: Agonist activity at human TLR4 expressed in HEK293 cells coexpressed with human MD2/CD14 assessed as activation of NFkappaB signaling at 10 ng/ml after 20 to 24 hrs by NFkappaB reporter assay. It is filed as cell-based. The gist of the method: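 HEK-Blue hTLR4 cells (HEK293 co-transfected with hTLR4/MD-2/CD14), 25000 per well, were stimulated with compound diluted in DMEM with 10% FCS (final DMSO ≤0.005–0.01%) for 20–24 h at 37 °C, 5% CO2. Secreted SEAP in the supernatant was read with QUANTI-Blue at 650 nm. Data were pooled from n = 3 independent experiments, SEM.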

For series [7] the target is unchanged. Briefly: Agonist activity at human TLR4 in human THP1 cells assessed as induction of MyD88 signaling after 18 hrs by ELISA. It is filed as cell-based. The conditions noted are these: THP-1. The gist of the method: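 THP-1 cells were seeded at 10⁵ per well and differentiated to macrophage-like cells with 200 nM TPA for 24 h. Non-adherent cells were washed off, and the remainder rested 1 h in fresh complete RPMI with 10% FCS. Cells were then stimulated for 18 h, and TNF-α, IL-8 and MCP-1 in the supernatants were measured by ELISA.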

The test system of series [8] is THP-1. Description: Induction of IL8 expression in human THP1 cells after 18 hrs by ELISA. Type of series: functional, cell-based. The gist of the method:
as §2

A short description of series [9]: Induction of human DC maturation assessed as upregulation of MHC class 2 at 10 ng/ml after 24 hrs by flow cytometry. Type of series: functional.
Series [10] can be described thus: Induction of human DC maturation assessed as upregulation of CD86 at 10 ng/ml after 24 hrs by flow cytometry. Type of series: functional.
Series [11] is filed under the species Homo sapiens. Description: Induction of IL10 release in human DC at 1 ng/ml by Luminex.
Series [12] can be described thus: Induction of IL-6 level in C57BL/6J mouse BMDM at 1 nM after 16 hrs by ELISA. It is filed as functional. In a few lines: as §1
Series [13] is described as follows: Induction of human DC maturation assessed as upregulation of MHC class 1 at 10 ng/ml after 24 hrs by flow cytometry. Type of series: functional.
Series [14] relates to THP-1. Description: Induction of TNFalpha expression in human THP1 cells after 18 hrs by ELISA. It is filed as functional, cell-based. In a few lines: as §2
The species entered for series [15] is Homo sapiens. Briefly: Induction of TNFalpha release in human DC at 1 ng/ml by Luminex.
The test system of another series is BMDM. Description: Induction of IL-6 level in C57BL/6J mouse BMDM after 16 hrs by ELISA. It is filed as functional. In a few lines:
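Bone marrow flushed from femur and tibia, erythrocytes lysed (0.88% ammonium chloride, 15 min, 37 °C), differentiated 6 days in RPMI/20% FBS with 40 ng/mL M-CSF. Replated at 1 × 10⁶ cells/mL in RPMI/10% FBS, stimulated after 24 h for 16 h. Nanomolar doses calculated from MW. DMSO stocks diluted in medium, final DMSO ≤0.01%. Supernatant IL-6 by ELISA.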

Chain of Toll-like receptor 4 (Homo sapiens) (O00206 whole entry): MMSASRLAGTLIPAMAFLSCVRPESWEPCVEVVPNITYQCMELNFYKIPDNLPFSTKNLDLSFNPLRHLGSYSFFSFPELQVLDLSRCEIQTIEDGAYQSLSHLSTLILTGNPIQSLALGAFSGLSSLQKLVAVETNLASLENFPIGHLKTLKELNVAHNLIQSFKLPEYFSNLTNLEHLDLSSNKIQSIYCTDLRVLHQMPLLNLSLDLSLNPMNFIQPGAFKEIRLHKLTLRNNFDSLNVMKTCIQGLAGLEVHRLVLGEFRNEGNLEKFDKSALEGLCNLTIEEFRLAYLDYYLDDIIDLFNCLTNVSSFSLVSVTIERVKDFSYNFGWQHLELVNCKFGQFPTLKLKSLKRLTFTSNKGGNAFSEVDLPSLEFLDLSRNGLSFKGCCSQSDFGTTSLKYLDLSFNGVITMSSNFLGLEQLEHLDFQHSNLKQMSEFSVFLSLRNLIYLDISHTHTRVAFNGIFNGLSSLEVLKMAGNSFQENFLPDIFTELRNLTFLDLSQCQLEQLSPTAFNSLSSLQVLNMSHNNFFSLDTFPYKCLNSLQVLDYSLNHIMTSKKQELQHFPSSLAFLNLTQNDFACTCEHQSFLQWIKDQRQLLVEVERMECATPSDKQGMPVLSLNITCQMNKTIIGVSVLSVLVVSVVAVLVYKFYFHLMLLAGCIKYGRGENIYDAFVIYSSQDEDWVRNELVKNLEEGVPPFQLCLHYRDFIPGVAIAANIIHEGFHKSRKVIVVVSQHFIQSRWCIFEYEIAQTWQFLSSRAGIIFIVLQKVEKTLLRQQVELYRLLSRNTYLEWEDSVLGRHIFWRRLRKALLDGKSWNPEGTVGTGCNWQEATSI

For the compound `CCCCCCCCCCCCCC(=O)O[C@H](CCCCCCCCCCC)CC(=O)O[C@@H]1[C@@H](NC(=O)C[C@@H](CCCCCCCCCCC)OC(=O)CCCCCCCCCCC)[C@@H](O[C@H]2O[C@H](COP(=O)(O)O)[C@@H](OC(=O)C[C@H](CCCCCCCCCCC)OC(=O)CCCCCCCCCCC)[C@H](O)[C@@H]2OC)O[C@H](CO)[C@H]1OP(=O)(O)O`, the outcome (in the series listed under Homo sapiens [1]; in the series filed under Homo sapiens [4]; in the series with THP-1 [5]; in series [6]; in series [7]; in series [9]) was Active. Besides, the outcome (in series [10]; in the series listed under Homo sapiens [11]; in [13]; in the series listed under Homo sapiens [15]) was Active. The Activity in series [2] was 4000 pg/mL; in series [3] it was “Non-toxic”; in the series with THP-1 [8], “Dose-dependent effect”; in [12], 1500 pg/mL; in the series with THP-1 [14] it was “Dose-dependent effect”.
The compound `CCCCCCCCCCCCCC(=O)O[C@H](CCCCCCCCCCC)CC(=O)N[C@H]1[C@H](OC[C@H]2O[C@H](OP(=O)(O)O)[C@H](NC(=O)C[C@H](O)CCCCCCCCCCC)[C@@H](OC(=O)C[C@H](O)CCCCCCCCCCC)[C@@H]2O)O[C@H](CO)[C@@H](OP(=O)(O)O)[C@@H]1OC(=O)C[C@@H](CCCCCCCCCCC)OC(=O)CCCCCCCCCCCCC` had an Activity in series [2] of 2000 pg/mL.
In the case of `CCCCCCCCCCCCCC(=O)O[C@H](CCCCCCCCCCC)CC(=O)O[C@@H]1[C@@H](NC(=O)C[C@@H](CCCCCCCCCCC)OC(=O)CCCCCCCCCCC)[C@@H](O[C@H]2O[C@H](CO)[C@@H](OC(=O)C[C@H](CCCCCCCCCCC)OC(=O)CCCCCCCCCCC)[C@H](O)[C@@H]2OC)O[C@H](CO)[C@H]1OP(=O)(O)O`, the outcome in the series filed under Homo sapiens [1], in the series filed under Homo sapiens [4], in the series with THP-1 [5], in the series on THP-1 [8], in the series listed under Homo sapiens [11] and with THP-1 [14] was inactive. Moreover, in the series filed under Homo sapiens [15], the result was inactive. Further, the values for the Activity (in series [2]; in [3]; in the series with BMDM) were 500 pg/mL, “Non-toxic” and “Dose-dependent effect”, respectively.
`CCCCCCCCCCCCCC(=O)O[C@H](CCCCCCCCCCC)CC(=O)O[C@@H]1[C@@H](NC(=O)C[C@@H](CCCCCCCCCCC)OC(=O)CCCCCCCCCCC)[C@@H](O[C@H]2O[C@H](COP(=O)(O)O)[C@@H](OC(=O)C[C@H](CCCCCCCCCCC)OC(=O)CCCCCCCCC)[C@H](O)[C@@H]2OC)O[C@H](CO)[C@H]1OP(=O)(O)O`: the Activity in series [2] is 4000 pg/mL; in series [3], “Non-toxic”; in the series with THP-1 [8], “Dose-dependent effect”; in series [12], 1500 pg/mL; in the series with THP-1 [14] it was “Dose-dependent effect”. The result (in the series on THP-1 [5]; in [7]) was Active.
